# From ChEMBL document CHEMBL4689842, “EUbOPEN Chemogenomics Library wave 1” (2021)
# Key:
# Type in all cases: toxicity, cell-based
# Fibroblast = test: Multiplex assay against human fibroblast
# Outline: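 Phenotypes for tubulin, mitochondrial mass and membrane permeability are expressed as per cents of healthy-nucleus cells. Cells were stained live at seeding with Hoechst33342, BioTracker Green Microtubule Cytoskeleton Dye, MitoTracker Red and Annexin V Alexa Fluor 680, then imaged after compound addition on a CQ1 microscope at 37°C and 5% CO2. Machine-learning gating in CellPathfinder separated Hoechst high-intensity objects from normal cells, divided normal cells by nuclear state (healthy, pyknosed, fragmented) and divided pyknosed cells into mitotic or apoptotic.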
# HEK-293T = test: Incucyte cell viability with HEK293T; conditions: human, 10 µM, compound concentration 10 uM; also: filed as whole numbers so only -1 and 0 and 1 occur
# U2OS = test: Incucyte cell viability with U2OS; conditions: human, 10 µM, compound concentration 10 uM; also: filed as whole numbers so only -1 and 0 and 1 occur
# [1] = 12 h, 1 µM, compound concentration 1 uM, replicate 1
# [2] = 12 h, 1 µM, compound concentration 1 uM, replicate 2
# [3] = 12 h, 10 µM, compound concentration 10 uM, replicate 1
# [4] = 12 h, 10 µM, compound concentration 10 uM, replicate 2
# [5] = 24 h, 1 µM, compound concentration 1 uM, replicate 1
# [6] = 24 h, 1 µM, compound concentration 1 uM, replicate 2
# [7] = 24 h, 10 µM, compound concentration 10 uM, replicate 1
# [8] = 24 h, 10 µM, compound concentration 10 uM, replicate 2
# [9] = 48 h, 1 µM, compound concentration 1 uM, replicate 1
# [10] = 48 h, 1 µM, compound concentration 1 uM, replicate 2
# [11] = 48 h, 10 µM, compound concentration 10 uM, replicate 1
# [12] = 48 h, 10 µM, compound concentration 10 uM, replicate 2
# [13] = 6 h, replicate number 1, timepoint 6 hours
# [14] = 12 h, replicate number 1, timepoint 12 hours
# [15] = 18 h, replicate number 1, timepoint 18 hours
# [16] = 24 h, replicate number 1, timepoint 24 hours
smiles,measurement,setting,value
CCCCCNC(=N)N/N=C/c1c[nH]c2ccc(OC)cc12.O=C(O)/C=C\C(=O)O [TEGASEROD MALEATE],Population Apoptotic (%),Fibroblast; [1],65%
same,Population Fragmented Nuclei (%),Fibroblast; [1],25%
same,Population Healthy Nuclei (%),Fibroblast; [1],47%
same,Population Hoechst High Intensity Objects (%),Fibroblast; [1],8%
same,Population Membrane Permeable-Phenotype (%),Fibroblast; [1],10%
same,Population Mitochondria Different-Phenotype (%),Fibroblast; [1],0%
same,Population Mitotic Cells (%),Fibroblast; [1],34%
same,Population Normal (%),Fibroblast; [1],91%
same,Population Pyknosed Nuclei (%),Fibroblast; [1],27%
same,Population Tubulin-Different-Phenotype (%),Fibroblast; [1],22%
same,Total Cell Count,Fibroblast; [1],114
same,Population Apoptotic (%),Fibroblast; [2],20%
same,Population Fragmented Nuclei (%),Fibroblast; [2],12%
same,Population Healthy Nuclei (%),Fibroblast; [2],79%
same,Population Hoechst High Intensity Objects (%),Fibroblast; [2],3%
same,Population Membrane Permeable-Phenotype (%),Fibroblast; [2],4%
same,Population Mitochondria Different-Phenotype (%),Fibroblast; [2],22%
same,Population Mitotic Cells (%),Fibroblast; [2],80%
same,Population Normal (%),Fibroblast; [2],96%
same,Population Pyknosed Nuclei (%),Fibroblast; [2],8%
same,Population Tubulin-Different-Phenotype (%),Fibroblast; [2],14%
same,Total Cell Count,Fibroblast; [2],74
same,Population Apoptotic (%),Fibroblast; [3],50%
same,Population Fragmented Nuclei (%),Fibroblast; [3],34%
same,Population Healthy Nuclei (%),Fibroblast; [3],12%
same,Population Hoechst High Intensity Objects (%),Fibroblast; [3],20%
same,Population Membrane Permeable-Phenotype (%),Fibroblast; [3],6%
same,Population Mitochondria Different-Phenotype (%),Fibroblast; [3],50%
same,Population Mitotic Cells (%),Fibroblast; [3],49%
same,Population Normal (%),Fibroblast; [3],80%
same,Population Pyknosed Nuclei (%),Fibroblast; [3],52%
same,Population Tubulin-Different-Phenotype (%),Fibroblast; [3],62%
same,Total Cell Count,Fibroblast; [3],155
same,Population Apoptotic (%),Fibroblast; [4],100%
same,Population Fragmented Nuclei (%),Fibroblast; [4],22%
same,Population Healthy Nuclei (%),Fibroblast; [4],3%
same,Population Hoechst High Intensity Objects (%),Fibroblast; [4],35%
same,Population Membrane Permeable-Phenotype (%),Fibroblast; [4],100%
same,Population Mitochondria Different-Phenotype (%),Fibroblast; [4],100%
same,Population Mitotic Cells (%),Fibroblast; [4],0%
same,Population Normal (%),Fibroblast; [4],64%
same,Population Pyknosed Nuclei (%),Fibroblast; [4],73%
same,Population Tubulin-Different-Phenotype (%),Fibroblast; [4],100%
same,Total Cell Count,Fibroblast; [4],64
same,Population Apoptotic (%),Fibroblast; [5],52%
same,Population Fragmented Nuclei (%),Fibroblast; [5],24%
same,Population Healthy Nuclei (%),Fibroblast; [5],56%
same,Population Hoechst High Intensity Objects (%),Fibroblast; [5],10%
same,Population Membrane Permeable-Phenotype (%),Fibroblast; [5],15%
same,Population Mitochondria Different-Phenotype (%),Fibroblast; [5],1%
same,Population Mitotic Cells (%),Fibroblast; [5],47%
same,Population Normal (%),Fibroblast; [5],90%
same,Population Pyknosed Nuclei (%),Fibroblast; [5],18%
same,Population Tubulin-Different-Phenotype (%),Fibroblast; [5],35%
same,Total Cell Count,Fibroblast; [5],100
same,Population Apoptotic (%),Fibroblast; [6],87%
same,Population Fragmented Nuclei (%),Fibroblast; [6],10%
same,Population Healthy Nuclei (%),Fibroblast; [6],77%
same,Population Hoechst High Intensity Objects (%),Fibroblast; [6],5%
same,Population Membrane Permeable-Phenotype (%),Fibroblast; [6],5%
same,Population Mitochondria Different-Phenotype (%),Fibroblast; [6],21%
same,Population Mitotic Cells (%),Fibroblast; [6],12%
same,Population Normal (%),Fibroblast; [6],94%
same,Population Pyknosed Nuclei (%),Fibroblast; [6],12%
same,Population Tubulin-Different-Phenotype (%),Fibroblast; [6],7%
same,Total Cell Count,Fibroblast; [6],89
same,Population Apoptotic (%),Fibroblast; [7],74%
same,Population Fragmented Nuclei (%),Fibroblast; [7],39%
same,Population Healthy Nuclei (%),Fibroblast; [7],7%
same,Population Hoechst High Intensity Objects (%),Fibroblast; [7],18%
same,Population Membrane Permeable-Phenotype (%),Fibroblast; [7],12%
same,Population Mitochondria Different-Phenotype (%),Fibroblast; [7],37%
same,Population Mitotic Cells (%),Fibroblast; [7],25%
same,Population Normal (%),Fibroblast; [7],81%
same,Population Pyknosed Nuclei (%),Fibroblast; [7],53%
same,Population Tubulin-Different-Phenotype (%),Fibroblast; [7],75%
same,Total Cell Count,Fibroblast; [7],133
same,Population Apoptotic (%),Fibroblast; [8],100%
same,Population Fragmented Nuclei (%),Fibroblast; [8],44%
same,Population Healthy Nuclei (%),Fibroblast; [8],26%
same,Population Hoechst High Intensity Objects (%),Fibroblast; [8],39%
same,Population Membrane Permeable-Phenotype (%),Fibroblast; [8],100%
same,Population Mitochondria Different-Phenotype (%),Fibroblast; [8],100%
same,Population Mitotic Cells (%),Fibroblast; [8],0%
same,Population Normal (%),Fibroblast; [8],60%
same,Population Pyknosed Nuclei (%),Fibroblast; [8],28%
same,Population Tubulin-Different-Phenotype (%),Fibroblast; [8],100%
same,Total Cell Count,Fibroblast; [8],70
same,Population Apoptotic (%),Fibroblast; [9],50%
same,Population Fragmented Nuclei (%),Fibroblast; [9],37%
same,Population Healthy Nuclei (%),Fibroblast; [9],58%
same,Population Hoechst High Intensity Objects (%),Fibroblast; [9],15%
same,Population Membrane Permeable-Phenotype (%),Fibroblast; [9],10%
same,Population Mitochondria Different-Phenotype (%),Fibroblast; [9],1%
same,Population Mitotic Cells (%),Fibroblast; [9],50%
same,Population Normal (%),Fibroblast; [9],84%
same,Population Pyknosed Nuclei (%),Fibroblast; [9],4%
same,Population Tubulin-Different-Phenotype (%),Fibroblast; [9],24%
same,Total Cell Count,Fibroblast; [9],115
same,Population Apoptotic (%),Fibroblast; [10],66%
same,Population Fragmented Nuclei (%),Fibroblast; [10],23%
same,Population Healthy Nuclei (%),Fibroblast; [10],72%
same,Population Hoechst High Intensity Objects (%),Fibroblast; [10],18%
same,Population Membrane Permeable-Phenotype (%),Fibroblast; [10],12%
same,Population Mitochondria Different-Phenotype (%),Fibroblast; [10],3%
same,Population Mitotic Cells (%),Fibroblast; [10],33%
same,Population Normal (%),Fibroblast; [10],81%
same,Population Pyknosed Nuclei (%),Fibroblast; [10],3%
same,Population Tubulin-Different-Phenotype (%),Fibroblast; [10],44%
same,Total Cell Count,Fibroblast; [10],94
same,Population Apoptotic (%),Fibroblast; [11],76%
same,Population Fragmented Nuclei (%),Fibroblast; [11],48%
same,Population Healthy Nuclei (%),Fibroblast; [11],20%
same,Population Hoechst High Intensity Objects (%),Fibroblast; [11],33%
same,Population Membrane Permeable-Phenotype (%),Fibroblast; [11],17%
same,Population Mitochondria Different-Phenotype (%),Fibroblast; [11],23%
same,Population Mitotic Cells (%),Fibroblast; [11],23%
same,Population Normal (%),Fibroblast; [11],66%
same,Population Pyknosed Nuclei (%),Fibroblast; [11],30%
same,Population Tubulin-Different-Phenotype (%),Fibroblast; [11],64%
same,Total Cell Count,Fibroblast; [11],127
same,Population Apoptotic (%),Fibroblast; [12],85%
same,Population Fragmented Nuclei (%),Fibroblast; [12],52%
same,Population Healthy Nuclei (%),Fibroblast; [12],15%
same,Population Hoechst High Intensity Objects (%),Fibroblast; [12],45%
same,Population Membrane Permeable-Phenotype (%),Fibroblast; [12],30%
same,Population Mitochondria Different-Phenotype (%),Fibroblast; [12],50%
same,Population Mitotic Cells (%),Fibroblast; [12],15%
same,Population Normal (%),Fibroblast; [12],54%
same,Population Pyknosed Nuclei (%),Fibroblast; [12],31%
same,Population Tubulin-Different-Phenotype (%),Fibroblast; [12],80%
same,Total Cell Count,Fibroblast; [12],115
same,Growth Rate,"HEK-293T; 0 h, replicate number 2, timepoint 0 hours",1
same,Growth Rate,HEK-293T; [13],0
same,Growth Rate,HEK-293T; [14],0
same,Growth Rate,HEK-293T; [15],0
same,Growth Rate,HEK-293T; [16],0
same,Growth Rate,U2OS; [13],0
same,Growth Rate,U2OS; [14],0
same,Growth Rate,U2OS; [15],0
same,Growth Rate,U2OS; [16],0
